pIC50: −log10 of the molar value.
Assays:
[1] = tested on: Leishmania donovani; test: Antileishmanial activity against Leishmania donovani amastigote infected in mouse J774A.1 cells after 72 hrs by luciferase reporter gene assay; format: functional, organism-based; conditions: J774.A1, 72 h
Procedure, shortened: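 Macrophages seeded at 4×10^4 cells/well in RPMI-1640 + 10% FCS, 37 °C CO2, 24 h; then infected with stationary-phase luciferase-expressing promastigotes (4×10^5/well), which transform to amastigotes. Compounds at 2-fold dilutions, 7 points from 40 µM, 72 h. Read-out: luminescence after Steady Glo in PBS. IC50 by nonlinear regression of concentration-response, four-parameter Hill equation.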

[2] = Selectivity index, ratio of CC50 for human KB cells to IC50 for Leishmania donovani amastigote infected in mouse J774A.1 cells; format: functional
Procedure, shortened: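 SI computed as CC50 in KB cells (MTT, 72 h) divided by IC50 against amastigotes in luciferase-reporter infected J774A.1 macrophages (72 h).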

[3] = tested on: Leishmania donovani; test: Leishmanicidal activity against Leishmania donovani MHOM/IN/80/Dd8 infected in golden hamster at 50 mg/kg, ip for 5 consecutive days measured on day 7 of last drug administration by Giemsa staining method; format: functional; conditions: MHOM/IN/80/Dd8, ip, 168 h, route intraperitoneal
Procedure, shortened: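 Inbred hamsters of either sex, 40-45 g, infected intracardially with 1×10^7 amastigotes; infection establishes in 15-20 days. Only animals with +1 infection (5-15 amastigotes/100 spleen nuclei) on pre-treatment spleen biopsy were used, randomized by parasite burden, 5-6 per group. i.p. dosing began 2 days after biopsy. Giemsa amastigote counts; PI = 100 − [ANAT×100/(INAT×TIUC)].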

[4] = Cytotoxicity against human KB cells after 72 hrs by MTT assay; format: cell-based
Procedure, shortened: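 Exponentially growing cells at 1×10^5/well, 72 h at 37 °C, humidified CO2, with compounds at 3-fold dilutions, 7 points from 400 µM. Compounds dissolved in DMSO, diluted in complete medium. DMSO vehicle wells; podophyllotoxin reference. MTT (5 mg/ml in PBS) 2 h at 37 °C, formazan dissolved in DMSO, absorbance 544 nm. CC50 is the concentration giving 50% viability loss versus medium-only cells, estimated per Huber and Koella.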

Row | SMILES | pIC50 [1] | also measured
1 | CC1=C(/C=C/C2=NN(c3ccccc3)C(c3ccccc3[N+](=O)[O-])C2)C(C)(C)CCC1 (stereo not drawn) | < 4.70 | 
2 | CC1=C(/C=C/C2=NN(c3ccccc3)C(c3ccc(F)cc3)C2)C(C)(C)CCC1 (stereo not drawn) | < 4.40 | 
3 | CCCCCCCCCCCCCCCCOP(=O)([O-])OCC[N+](C)(C)C [MILTEFOSINE] |  | Ratio CC50/IC50 [2]: 0.26; inhibition in vivo at 50 mg/kg [3]: 95.3%
4 | CC1=C(/C=C/C2=NN(c3ccccc3)C(c3cccc([N+](=O)[O-])c3)C2)C(C)(C)CCC1 (stereo not drawn) | 4.77 | Ratio CC50/IC50 [2]: 16.48; inhibition in vivo at 50 mg/kg [3]: 7.13%; CC50 at 72 h [4]: 279 µM
5 | COc1cc(C2CC(/C=C/C3C(C)=CCCC3(C)C)=NN2c2ccccc2)cc(OC)c1OC (stereo not drawn) | < 4.70 | 
6 | COc1ccc(C2CC(/C=C/C3C(C)=CCCC3(C)C)=NN2c2ccccc2)cc1OC (stereo not drawn) | < 4.70 | 
7 | CC1=CCCC(C)(C)C1/C=C/c1cc(-c2ccc(F)cc2)n(-c2ccccc2)n1 (stereo not drawn) | < 4.40 | 
8 | CC1=CCCC(C)(C)C1/C=C/C1=NN(c2ccccc2)C(c2ccccc2[N+](=O)[O-])C1 (stereo not drawn) | < 4.70 | 
9 | COc1ccc(C2CC(/C=C/C3=C(C)CCCC3(C)C)=NN2c2ccccc2)cc1OC (stereo not drawn) | 5.13 | Ratio CC50/IC50 [2]: 29.46; inhibition in vivo at 50 mg/kg [3]: 80.8%; CC50 at 72 h [4]: 221 µM
10 | CC1=CCCC(C)(C)C1/C=C/C1=NN(c2ccccc2)C(c2ccc(F)cc2)C1 (stereo not drawn) | < 4.40 | 
11 | CC1=C(/C=C/C2=NN(c3ccccc3)C(c3ccc([N+](=O)[O-])cc3)C2)C(C)(C)CCC1 (stereo not drawn) | < 4.40 | 
12 | COc1ccc(-c2cc(/C=C/C3C(C)=CCCC3(C)C)nn2-c2ccccc2)cc1OC (stereo not drawn) | < 4.70 | 
13 | COc1cc(C2CC(/C=C/C3=C(C)CCCC3(C)C)=NN2c2ccccc2)cc(OC)c1OC (stereo not drawn) | < 4.70 | 
14 | CC1=CCCC(C)(C)C1/C=C/c1cc(-c2ccccc2[N+](=O)[O-])n(-c2ccccc2)n1 (stereo not drawn) | < 4.40 | 
15 | CC1=C(/C=C/C2=NN(c3ccccc3)C(c3ccc(Cl)cc3)C2)C(C)(C)CCC1 (stereo not drawn) | < 4.70 | 
16 | CC1=C(/C=C/C2=NN(c3ccccc3)C(c3ccc(OCc4ccccc4)cc3)C2)C(C)(C)CCC1 (stereo not drawn) | < 4.40 | 
17 | COc1cc(-c2cc(/C=C/C3C(C)=CCCC3(C)C)nn2-c2ccccc2)cc(OC)c1OC (stereo not drawn) | < 4.40 | 
18 | CC1=C(/C=C/C2=NN(c3ccccc3)C(c3cccc(Cl)c3)C2)C(C)(C)CCC1 (stereo not drawn) | < 4.40 | 
19 | CC1=CCCC(C)(C)C1/C=C/c1cc(-c2ccc([N+](=O)[O-])cc2)n(-c2ccccc2)n1 (stereo not drawn) | < 4.40 | 
20 | CC1=CCCC(C)(C)C1/C=C/C1=NN(c2ccccc2)C(c2ccc([N+](=O)[O-])cc2)C1 (stereo not drawn) | < 4.40 | 
21 | CC1=C(/C=C/C2=NN(c3ccccc3)C(c3ccccc3Cl)C2)C(C)(C)CCC1 (stereo not drawn) | < 4.70 | 

Reference: ChEMBL document CHEMBL2331481, “Chemotherapy of leishmaniasis part X: synthesis and bioevaluation of novel terpenyl heterocycles” (Bioorg Med Chem Lett, 2013)
